# System: MS2 coat protein
# Assay: apparent Kd, MS2 coat protein; higher = weaker binding; RNA-MaP array; FMN 200 µM where present
# Method in brief: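 The titrant was SNAP-549-labelled MS2 coat protein, run from 0.7 or 1.5 nM in doubling steps to 3 µM. It was applied to designs transcribed by stalled E. coli RNA polymerase on Illumina sequencing-chip clusters, without ligand first and then with constant ligand, in 100 mM Tris-HCl pH 7.5, 80 mM KCl, 4 mM MgCl2, BSA, DTT, yeast tRNA and Tween-20. The apparent Kd is the median of filtered per-cluster binding-curve fits, with green signal normalised to red-channel RNA signal and control-cluster median Fmax.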
# [1] = designed as: ON switch for flavin mononucleotide, no ligand
# [2] = ligand present: flavin mononucleotide, designed as: ON switch for flavin mononucleotide
# [3] = designed as: OFF switch for flavin mononucleotide, no ligand
# [4] = ligand present: flavin mononucleotide, designed as: OFF switch for flavin mononucleotide
Sequence,apparent Kd [1] [nM],apparent Kd [2] [nM],apparent Kd [3] [nM],apparent Kd [4] [nM]
UUAGCAUACCGAGGAUAUUCAUAUAAUAAAUAAACAUGAGGAUCACCCAUGUGGCGAAAGCCUAGGGAGAAGGCGGAAUGCUAU,197,24.6,,
AGAUAGUCAGGAUAUACGUGGAUGGAACACUUAUUUCCACUACAUGAGGAUCACCCAUGUAGAAGGGACUAUCA,,,17.8,17.8
UUGCCUCAGAACAUGAGGAUCACCCAUGUGCUGCGGGCAACGUAGGAUAUGAUGGUAUGAUACCAUCAGAAGGAUGAUGGUACC,5.96,5.33,,
CCAUCAGCGAACGUAUCGGUUGGACAUGAGGAUCACCCAUGUAGAAGGACAGGAGUAUUACGGCUGUAGGAUAUACAUUUAGUG,,,21.3,18
GGGUACAUUGGAGGAUAUCAUGUAAAUACAUGAGGAUCACCCAUGUCGAUGGAGACAUCGGAGAUUGAGAAGGCCGAUGUACCG,183,9.08,,
UUACUAUCACAGAAGGCUAGAUAGUAUAUAGAUGGAGGAUAUGUGACAUGAGGAUCACCCAUGUUUCACCGACAUGAGGAUCAC,,,17.4,41.6
ACCGGGUACACAGGAUAUCACGUCCUGACAUGAGGAUCACCCAUGUCGGUCUGAGAAGGGUGGUCCCGCAGCCGACUGUGAUGG,254,27.3,,
CCACGACAUGAGGAUCACCCAUGUCAGGAUAUCCCUCAUUGUAUGAAAAUACAAUGAGGGAGAAGGGACGUGAC,,,33.8,31.6
AACCUAUUACAGAAGGCCAGCUACAUGAGGAUCACCCAUGUCGAGUCAUGGAGGAUAUGUAGUAAUUUACUCACAGAUGAGUGA,22.9,5.07,,
GGGUAGUGAGGAUAUCGUUGUUAGGAGGAGUAGGUAGGAGGCGAGAAGGCACAUGAGGAUCACCCAUGUAUGGA,,,36.2,33.3
UUUGAAUUGCAAGGAUAUCUUAUUUAGAUUUUAAGAGAAGGUGCUUUACAGUUACAUGAGGAUCACCCAUGUCUUUCUUUUUAU,24.8,20,,
UGUCGGAGCAGAGGAUAUUACAUGAGGAUCACCCAUGUUUGAACCAAUAGCUGGAAACAGCAAUGUAAGAAGGCUGCUCCGACA,,,91.2,242
GCACAUGGCAUAGGAUAUAGAACUAUACUUUAUAUAGGUAGUUACACUUAACUAGAAGGAUGAUACAUGAGGAUCACCCAUGUA,16.8,14.5,,
UUGGACGUCGUAGGAGAUGUAGGAUAUUCCUACAUGAGGAUCACCCAUGUUGACAUGGAAGAAGGACAGAAGGACGAUGUCCAU,294,8.27,,
UGUGCGUUGAUCUUCGAUCGUUGUACAUGAGGAUCACCCAUGUAGGAUAUUCUAAGACGCAGAUAGGAGAAGGACAUUGGUUUU,,,10.1,17.6
GCCAUCGCAUGAGGAUAUGGCACCGUUUCGGUGCCAGAAGGCAUGUCGAAUGACAUGAGGAUCACCCAUGUAGUUAAGAUGGCA,480,25.2,,
GCACGGAUGGUAGGAUAUCAUUGCGAUUAGCUAUGAGAAGGGCCACAUGAGGAUCACCCAUGUCCUCUAAUUAGCCUUCCGUGC,,,101,101
AAUAAACUCACAGGAUAUAGCAGAUGUCGCGUGAACUUACAGGCGACGAUGCUAGAAGGGUGACCACAUGAGGAUCACCCAUGU,1200,142,,

Sequence,apparent Kd [1] [nM],apparent Kd [2] [nM],apparent Kd [3] [nM],apparent Kd [4] [nM]
AUAAUACAUGAGGAUCACCCAUGUAAUUUAACUUGUAAGAUCAAGGAUAUCAGCUCGAUUAGAGCUGAGAAGGUGAUCACAUGU,154,229,,
AGUAUUGUAGGGUAUCCAACAUGAGGAUCACCCAUGUACCAGAGAAGGACCCGUGCAUUGCUCGGGUAGGAUAUCUGCGCAUCA,,,19.4,172
GGACGUCACAUCUACAUGAGGAUCACCCAUGUCGAAAGACAUGAGGAUAUGCAUCCUAAUUGGAUGCAGAAGGCAUGGACGUCC,667,69.7,,
ACAGAGCUUGACAUGAGGAUCACCCAUGUUAGAUUGUUAUGUCAGGAUAUUGUCUAGCAACUAGACAAGAAGGGAUGCUCUGUG,364,56,,
GCGUUCUUGUAGAAGGUACAUGAAUUCUAUUUUUAACACAUGAAACAUGAGGAUCACCCAUGUUGUAAGGAUAUACAUGAACGC,6.98,5.83,,
UGCCUGAGUCGAGGAUAUUAUGGAUCCUUUAAUACAUGAGGAUCACCCAUGUAAUUAAUUAUACAUGAGAAGGCGACUCAGGCU,88.8,12.5,,
AUUGUUAAGGUAGGAUAUAGUAAAAUGAUUUAGUUAGAAGGAUCUCACAUGAGGAUCACCCAUGUAAGAGGAUCACCCAUGUAU,,,11.1,9.45
CAUGUCCUCACAGGAUAUGCUGGACUUUGUCCAGCAGAAGGGUGAACAUGAGGAUCACCCAUGUAAAGGACAUGUAUAUUUAAU,1080,84.3,,
AGUGUAUCCCUAGGAUAUGCACAUGAGGAUCACCCAUGUAAACCCGCGCAGGCUCUUCUCAUGUCGCAGAAGGAGGGACCCGGA,,,311,39.6
UUGGAGUACGUAGGAUAUGUAGGAUUUUCCUACAUGAGGAUCACCCAUGUUAGCAUGGAAGAAGGACAGAAGGACGUGCUCCAU,1040,78.1,,
GUGAAGGUAGGAUAUACGAUAAUAUAGGGUAGAUAUAUAACACAUGAGGAUCACCCAUGUAGAAGGACCAAUUG,,,34.2,122
UCUGCCGCCGUGAGGAUAUGCCCGCGCGCACGCGGGCAGAAGGCACAUGAGGAUCACCCAUGUCCCGCGGUUUU,,,17.6,38.1
AAUAGUGGCGUAGGAUAUCUGCGUACAUGAGGAUCACCCAUGUCUCCCAGCCGCUGAGCUGGGACAGAGAAGGGCGACCGCAUA,229,88.9,,
AAGAACAUUGACAUGAGGAUCACCCAUGUUGCAGCUAGCUACAGAAGGCACGCGGUACCAAAGGGUGAGGAUAUGUAGGGCCAU,93.4,17.2,,
ACCAACAGGGUUGGUACCGGCGCGCAGGAUAUGCUUGCCUACAUGAGGAUCACCCAUGUCUAAAUGCAGAAGGGUGAGCUGAGC,193,114,,
AAGGAGUAAGGAUAUGCUGCUCGUCACUUGCGUGAUGAGUAGCAGAAGGUACAUGAGGAUCACCCAUGUAAAAA,,,24.5,18.3
GUGGUGGGUUGAGGAUAUUGGUUGUUGUUGUCCCACAUGAGGAUCACCCAUGUGGGUUGUGGUUUUGAGAAGGUUGGUUGCUGG,18.3,15.5,,
GGUGCGAGUGUGAGGAUAUGCUGGUCGUAAGAUCAGCAGAAGGCACAUGAGGAUCACCCAUGUGAAAACGUACC,,,22.3,145

# From the EternaBench riboswitch data
